Experimental data reported in ChEMBL document CHEMBL1165973, “Design, synthesis and antibacterial activity of novel andrographolide derivatives” (Bioorg Med Chem, 2010).
Activity calls are given as the source filed them. The calls are words filed in the database; no cut-off is given here.

How the values were obtained:
[1] = tested on: Pseudomonas aeruginosa PAO1; test: Inhibition of Pseudomonas aeruginosa PAO1 quorum sensing assessed as inhibition of pycocyanin production at 0.5 mM after 24 hrs by spectrometry
Outline: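 PAO1 grown overnight in LB, washed in fresh medium and diluted to OD600 0.05. Aliquots were grown 24 h in tubes with compound at 0.5 mM. Pyocyanin was extracted from filtered culture supernatant and quantified by a published method. Significance versus untreated control was set at P < 0.05.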

Pseudomonas aeruginosa = test: Antibacterial activity at Pseudomonas aeruginosa PAO1 at 2 mM; type: functional, organism-based
[2] = tested on: Pseudomonas aeruginosa PAO1; test: Inhibition of Pseudomonas aeruginosa PAO1 quorum sensing assessed as inhibition of protease production at 0.5 mM after 10 hrs by colorimetric method
Outline: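 PAO1 grown overnight at 37 °C in PB medium ([…]), washed, diluted to OD600 0.05 and grown to midlog. Cells were washed again, reset to OD600 0.05 and cultured 10 h with compound at 0.5 mM. Filtered supernatant was incubated with azocasein in 10 mM Tris pH 7.2 and 1 mM CaCl₂ for 4 h at 37 °C with agitation, then quenched with NaOH and centrifuged.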

Row | inhibition [1] | inhibition [2] | Compound | Activity (Pseudomonas aeruginosa)
1 | Active | – | C=C1CC[C@@H]2[C@](C)(CO)[C@H](O)CC[C@@]2(C)[C@@H]1C/C=C1/C(=O)OC[C@H]1O | –
2 | Active | Active | C=C1CC[C@@H]2[C@](C)(CO)[C@H](O)CC[C@@]2(C)[C@@H]1C/C=C1/C(=O)OC[C@H]1OC(=O)/C=C/C | inactive
3 | Active | Active | C=C1CC[C@@H]2[C@](C)(CO)[C@H](O)CC[C@@]2(C)[C@@H]1C/C=C1/C(=O)OC[C@H]1OC(=O)CC12CC3CC(CC(C3)C1)C2 | inactive
4 | Active | Active | C=C1CC[C@@H]2[C@](C)(CO)[C@H](O)CC[C@@]2(C)[C@@H]1C/C=C1/C(=O)OC[C@H]1OC(=O)CCCC[C@H]1CCSS1 | –
5 | Active | – | C=C1CC[C@@H]2[C@](C)(CO)[C@H](O)CC[C@@]2(C)[C@@H]1C/C=C1/C(=O)OC[C@H]1OC(=O)CCCC | inactive
6 | Active | Active | C=C1CC[C@@H]2[C@](C)(CO)[C@H](O)CC[C@@]2(C)[C@@H]1C/C=C1/C(=O)OC[C@H]1OC(=O)CCCCCCCCCCC | inactive
7 | Active | Active | C=C1CC[C@@H]2[C@](C)(CO)[C@H](O)CC[C@@]2(C)[C@@H]1C/C=C1/C(=O)OC[C@H]1OC(=O)CCCCC | inactive
8 | Active | – | C=C1CC[C@@H]2[C@](C)(CO)[C@H](O)CC[C@@]2(C)[C@@H]1C/C=C1/C(=O)OC[C@H]1OC(=O)CCCCCCC | inactive
9 | Active | Active | C=C1CC[C@@H]2[C@](C)(CO)[C@H](O)CC[C@@]2(C)[C@@H]1C/C=C1/C(=O)OC[C@H]1OC(=O)CCCCC1CCCC1 | inactive
10 | Active | Active | C=C1CC[C@@H]2[C@](C)(CO)[C@H](O)CC[C@@]2(C)[C@@H]1C/C=C1/C(=O)OC[C@H]1OC(=O)/C=C/c1ccco1 | inactive
11 | Active | Active | C=C1CC[C@@H]2[C@](C)(CO)[C@H](O)CC[C@@]2(C)[C@@H]1C/C=C1/C(=O)OC[C@H]1OC(=O)/C=C/C1CCCCC1 | inactive

The remaining lines, values behind:

Row | Compound | inhibition [1] | inhibition [2] | Activity (Pseudomonas aeruginosa)
12 | C=C1CC[C@@H]2[C@]3(C)COC(C)(C)O[C@@H]3CC[C@@]2(C)[C@@H]1C/C=C1/C(=O)OC[C@H]1OC(=O)CCCC | – | – | inactive
13 | C=C1CC[C@@H]2[C@]3(C)COC(C)(C)O[C@@H]3CC[C@@]2(C)[C@@H]1C/C=C1/C(=O)OC[C@H]1OC(=O)C12CC3CC(CC(C3)C1)C2 | – | – | inactive
14 | C=C1CC[C@@H]2[C@]3(C)COC(C)(C)O[C@@H]3CC[C@@]2(C)[C@@H]1C/C=C1/C(=O)OC[C@H]1OC(=O)/C=C/c1ccco1 | – | – | inactive
15 | C=C1CC[C@@H]2[C@]3(C)COC(C)(C)O[C@@H]3CC[C@@]2(C)[C@@H]1C/C=C1/C(=O)OC[C@H]1OC(=O)/C=C/C1CCCCC1 | – | – | inactive
16 | C=C1CC[C@@H]2[C@]3(C)COC(C)(C)O[C@@H]3CC[C@@]2(C)[C@@H]1C/C=C1/C(=O)OC[C@H]1OC(=O)CCCCC | – | – | inactive
17 | C=C1CC[C@@H]2[C@]3(C)COC(C)(C)O[C@@H]3CC[C@@]2(C)[C@@H]1C/C=C1/C(=O)OC[C@H]1OC(=O)CCCC1CCCC1 | – | – | inactive
18 | C=C1CC[C@@H]2[C@]3(C)COC(C)(C)O[C@@H]3CC[C@@]2(C)[C@@H]1C/C=C1/C(=O)OC[C@H]1OC(=O)CCCCCCC | – | – | inactive
19 | C=C1CC[C@@H]2[C@]3(C)COC(C)(C)O[C@@H]3CC[C@@]2(C)[C@@H]1C/C=C1/C(=O)OC[C@H]1OC(=O)/C=C/C | – | – | inactive
20 | C=C1CC[C@@H]2[C@]3(C)COC(C)(C)O[C@@H]3CC[C@@]2(C)[C@@H]1C/C=C1/C(=O)OC[C@H]1OC(=O)CCCCCCCCCCC | – | – | inactive
